Source: the RNAGym collection of RNA variant scans (doi:10.1126/science.aae0568)
Fewer inactive variants are shown than the library holds.

B1: tRNA (parent)
chain: GUUCCGUUGGCGUAAUGGUAACGCGUCUCCCUCCUAAGGAGAAGACUGCGGGUUCGAGUCCCGUACGGAACG

Variants of: B1
Assay: yeast fitness relative to wild type (ratio to wild type); higher = fitter; tRNA-Arg(CCU), competitive growth, 37 C, YPD
Summary of the method: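 Genotype frequency changes were the basis for Darwinian fitness relative to wild type. The frequencies came from 100-nucleotide paired-end sequencing of gene amplicons from the start population and each end population of pooled yeast strains with tRNA-Arg(CCU) gene variants at the native locus. Competition ran in YPD at 37°C for 24 hours in six replicates, genotypes needed ≥ 100 starting reads, and estimates < 0.5 were set to 0.5.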

Row | Variant | yeast fitness
1 | GUUCCGUUGGCGUAAUGGUAGCGCGUCUCUCUCCUAAGGAGAAGACUGCGGGUUCGAGUCCCGUACGGAACG [A21G C30U] | 0.97
2 | GUUCCGUUGGCGUAAUGGUAGCGCGUCUCGCUCCUAAGGAGAAGACUGCGGGUUCGAGUCCCGUACGGAACG [A21G C30G] | 0.784
3 | GUUCCGUUGGCGUAAUGGUAGCGCGUCUCCCUCGUAAGGAGAAGACUGCGGGUUCGAGUCUCGUACGGACCG [A21G C34G C61U A70C] | 0.555
4 | GUUCCGUUGGCGUAAUGGUAGCGCGUCUCCCUCUUAAGGAGAAGACUGCGGGUUCGAGUCCCGUACGGAACG [A21G C34U] | 0.701
5 | GUUCCGUUGGCGUAAUGGUAGCGCGUCUCCCUCGUAAGGAGAAGACUGCGGGUUCGAGUCCCGUACGGAACG [A21G C34G] | 0.598
6 | GUUCCGUUGGCGUAAUGGUAGCACGUGUCCCUCCUAUGGAGAAAACUGUGGGUUCGAGUCCCGUACGGAACG [A21G G23A C27G A37U G44A C49U] | 0.564
7 | GUUCCGUUGGCGUAAUGGUAGCGCGUCUCGCUCCUAAGGAGAAGACUGCGGGUUCGAGUCCCGUACGGCACG [A21G C30G A69C] | 0.544
8 | GUUCCGUUGGCGUAAUGGUAGCGCGUCUCCCUCCUAAGGAGAAGACUGGGGGUUCGAGUCCCGUACGGAACG [A21G C49G] | 1.13
9 | GUUCCGUUGGCGUAAUGGUAGCGCGUCUCCCUCCUAAGGAGAAGACUGAGGGUUCGAGUCCCGUACGGAACG [A21G C49A] | 0.736
10 | GUUCCGUUGGCGUAAUGGUAGCGCGUCUCCCUCCUAAGGAGAAGAAUGCGGGUUCGAGUCCCGUACGGACCG [A21G C46A A70C] | 1.07
11 | GUUCCGUUGGCGUAAUGGUAGCGCGUCUCCCUCCUAAGGAGAAGACUGCGGGUUCGAGUCGCGGACGGAACG [A21G C61G U64G] | 0.586
12 | GUUCCGUUGGCGUAAUGGUAGCGCGUCUCGCUCCUAAGGAGAAGACUGCGGGUUCGAGUCCCGUACUGAACG [A21G C30G G67U] | ≤ 0.5
13 | GUUCCGUUGGCGUAAUGGUAGCGCGUCUCACUGCUAAGGAGAAGACUGCGGGUUCGAGACCCGUAUGGAACG [A21G C30A C33G U59A C66U] | 0.535
14 | GUUCCGUUGGCGUAAUGGUAGCGCGUCUUCCUCCUAAGGACAAGACUGCGGGUUUGAGUCCCGUACGCAACG [A21G C29U G41C C55U G68C] | ≤ 0.5
15 | GUUCCGUUGGCGUAAUGGUAGCGCGUCUCCCUUCUAAGGAGAACACUGCGGGUUCGAGUCCCGUACGGACCG [A21G C33U G44C A70C] | ≤ 0.5
16 | GUUCCGUUGGCGUAAUGGUAGCGCGUCUCCCUCCUAAGGAGAAGACUGUGGGUUCGAGUCCCCUACGGAACG [A21G C49U G63C] | ≤ 0.5
17 | GUUCCGUUGGCGUAAUGGUAGCGCGUCUCCCUGCUAAGGAGAAGACUGCGGGUUCGAGUCCCGUACAGAACG [A21G C33G G67A] | ≤ 0.5
18 | GUUCCGUUGGCGUAAUGGUAGCGCGUCUCCCUCCUAAGGAGAAGAUUGCGGGUUGGAGUCCCGUACGGAACG [A21G C46U C55G] | 0.603
19 | GUUCCGUUGGCGUAAUGGUAGCGCGUCUCCUUCCCAAGGGGAAGACUGCGGGUUCGAGUCCCGUUCGGAACG [A21G C31U U35C A40G A65U] | ≤ 0.5

Row | Variant | yeast fitness
20 | GUUCCGUUGGCGUAAUGGUAGCACGUCUCCCUCCUAAGGAGAAGACUGCGGGUUCGUGUCGCGUACGGAACG [A21G G23A A57U C61G] | 0.623
21 | GUUCCGUUGGCGUAAUGGUAGCGCGUCUCUCUCCUAAGGAGAAGACUGCGGGUUCGAGUCCCGUACGCAACG [A21G C30U G68C] | 0.582
22 | GUUCCGUUGGCGUAAUGGUAGCGCGUCUCCCUCCUAAGGAGAAGAUUGCGGGUUCAAGUCGCGUACGGAACG [A21G C46U G56A C61G] | ≤ 0.5
23 | GUUCCGUUGGCGUAAUGGUAGCGCGUCUCCCUGCUAAAGAGAAGACUGCGGGUUCGAGUCCCAUACGGAACG [A21G C33G G38A G63A] | ≤ 0.5
24 | GUUCCGUUGGCGUAAUGGUAGCGCGUCUCCCUCGUAAGGAGAAGACUGCGGGUUCGAGUCUCGUACGGAACG [A21G C34G C61U] | 0.722
25 | GUUCCGUUGGCGUAAUGGUAGCGCGUCUCCCUCGUAAGGAGAAGACUGCGGGUUCGAGUCCCAUACCGAACG [A21G C34G G63A G67C] | ≤ 0.5
26 | GUUCCGUUGGCGUAAUGGUAGCGCGUCUCCGUCCUAAGGAGAAGGCUGCGGGUUCGAGUCCCGUACGGAACG [A21G C31G A45G] | 0.938
27 | GUUCCGUUGGCGUAAUGGUAGCGCGUCUCGCUCCUAAGGAGAAGACUGCGCGUUCGAGUCCCGUACGGAACG [A21G C30G G51C] | ≤ 0.5
28 | GUUCCGUUGGCGUAAUGGUAGCGCGUCUCCCUUCUAAGGAGAAGACUGCGGGUUCGAGACCCGUACGGAACG [A21G C33U U59A] | ≤ 0.5
29 | GUUCCGUUGGCGUAAUGGUAGCGCGUCUCGCUCCUAAGGAGAAGACUGCGGGUUUGAGUCCCGUACGGAACG [A21G C30G C55U] | 0.682
30 | GUUCCGUUGGCGUAAUGGUAGCGCGUCUCCCUCCUAAGGAGAAGACUGUGGGUUCGAGUCCCGUACGGAGCG [A21G C49U A70G] | 0.817
31 | GUUCCGUUGGCGUAAUGGUAGCACGUGUCCCUCCUAAGCAGAAGGCUGCGGGUUCGAGUCCCGUACGGAACG [A21G G23A C27G G39C A45G] | ≤ 0.5
32 | GUUCCGUUGGCGUAAUGGUAGCACGUGUCCCUCCUAUGGAGAAAACUGUGGGUUCGAGUCCCGUACCGUACG [A21G G23A C27G A37U G44A C49U G67C A69U] | ≤ 0.5
33 | GUUCCGUUGGCGUAAUGGUAGCGCGUCUCCCUUCUAAGGAGAAGACUGCGGGUUCGAGUCCCGUACGGAACG [A21G C33U] | 0.73
34 | GUUCCGUUGGCGUAAUGGUAGCGCGUCUCCGUCCUAAGGAGAAGACUGCGGGUUCGAGUCCCGUACGGCACG [A21G C31G A69C] | 0.755
35 | GUUCCGUUGGCGUAAUGGUAGCGCGUCUCCGUCCUAAGGAGAAGACUGCGGGUUCGAGUCCCGUACGGAGCG [A21G C31G A70G] | 0.787
36 | GUUCCGUUGGCGUAAUGGUAGCGCGUCUCCCUUCUAAGGAGAAGACUGCGGGUUCGAGUACCGUACGGAACG [A21G C33U C60A] | ≤ 0.5
37 | GUUCCGUUGGCGUAAUGGUAGCGCGUCUCCCUUCUAAGGAGAAGACUGCGGGUUCGAGUUCCGUACGGAACG [A21G C33U C60U] | 0.603
38 | GUUCCGUUGGCGUAAUGGUAGCGCGUCUUCCUCCUAAGGACAAGACUGCGGGUUCGAGUCCCGUACGGUACG [A21G C29U G41C A69U] | 0.63
